According to ChEMBL document CHEMBL3525944, “Nonlinear pharmacokinetics of 5-methoxy-N,N-dimethyltryptamine in mice” (Drug Metab Dispos, 2011):

Experiments:
[1] = Bioavailability in wild-type FVB/N mouse at 2 mg/kg, ip by LC-MS/MS analysis; type: ADME, organism-based; details: in vivo
[2] = system: Mus musculus; assay: AUC (0 to infinity) in CYP2D6-humanized transgenic FVB/N mouse at 2 mg/kg, iv by LC-MS/MS analysis; type: ADME, organism-based, Plasma; set-up: time infinity, dose 2 mg/kg, route intravenous; details: in vivo
[3] = Clearance in CYP2D6-humanized transgenic FVB/N mouse at 20 mg/kg, iv by LC-MS/MS analysis; type: ADME, organism-based; set-up: dose 20 mg/kg, route intravenous; details: in vivo
[4] = system: Mus musculus; assay: AUC (0 to infinity) in wild-type FVB/N mouse at 20 mg/kg, ip by LC-MS/MS analysis; type: ADME, organism-based, Plasma; set-up: time infinity, dose 20 mg/kg, route intraperitoneal; details: in vivo
[5] = Tmax in CYP2D6-humanized transgenic FVB/N mouse at 20 mg/kg, ip by LC-MS/MS analysis; type: ADME, organism-based; set-up: dose 20 mg/kg, route intraperitoneal; details: in vivo
Summary of the method: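 Male 8-week FVB/N wild-type or CYP2D6-humanized mice given 5-MeO-DMT oxalate in saline i.p. at 10 µL/g body weight. Serum sampled 0-180 min, N = 4 per time point, processed by acetonitrile protein precipitation with internal standard, quantified by LC-MS/MS. Tmax taken as observed from composite mean serum concentration-time data.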

[6] = Volume of distribution at steady state in CYP2D6-humanized transgenic FVB/N mouse at 20 mg/kg, iv by LC-MS/MS analysis; type: ADME, organism-based; set-up: dose 20 mg/kg, route intravenous; details: in vivo, read-out: Vdss
Summary of the method: (§1)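 Male 8-week FVB/N wild-type or CYP2D6-humanized mice (25-30 g) given 5-MeO-DMT oxalate in saline i.v. at 5 µL/g body weight. Serum collected 0-180 min, N = 3 per time point, proteins precipitated with ice-cold acetonitrile containing internal standard, LC-MS/MS. Noncompartmental analysis of composite mean data; t1/2 = 0.693/terminal slope; Vss = CL×AUMC/AUC, CL = dose/AUC0→∞.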

[7] = system: Mus musculus; assay: AUC (0 to infinity) in wild-type FVB/N mouse at 20 mg/kg, iv by LC-MS/MS analysis; type: ADME, organism-based, Plasma; set-up: time infinity, dose 20 mg/kg, route intravenous; details: in vivo
[8] = Ratio of drug level in brain to serum in wild-type FVB/N mouse at 20 mg/kg, ip by LC-MS/MS analysis; type: ADME, organism-based; set-up: dose 20 mg/kg, route intraperitoneal
Summary of the method: (§2)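 Mice dosed i.p. with 5-MeO-DMT in saline and killed at 20, 30 or 60 min. Brain homogenized in ice-cold saline and extracted liquid-liquid; serum processed by acetonitrile precipitation. Both quantified by LC-MS/MS (brain range 4.1-3000 nM). Ratio is brain over serum concentration at the same time point.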

[9] = Volume of distribution at steady state in CYP2D6-humanized transgenic FVB/N mouse at 2 mg/kg, iv by LC-MS/MS analysis; type: ADME, organism-based; set-up: dose 2 mg/kg, route intravenous; details: in vivo, read-out: Vdss; summary of the method: as §1
[10] = Clearance in CYP2D6-humanized transgenic FVB/N mouse at 10 mg/kg, iv by LC-MS/MS analysis; type: ADME, organism-based; set-up: dose 10 mg/kg, route intravenous; details: in vivo
[11] = system: Mus musculus; assay: Dose normalized AUC (0 to infinity) in CYP2D6-humanized transgenic FVB/N mouse at 10 mg/kg, iv by LC-MS/MS analysis; type: ADME, organism-based; set-up: dose 10 mg/kg, route intravenous; details: in vivo
[12] = Volume of distribution at steady state in wild-type FVB/N mouse at 20 mg/kg, iv by LC-MS/MS analysis; type: ADME, organism-based; set-up: dose 20 mg/kg, route intravenous; details: in vivo, read-out: Vdss; summary of the method: as §1
[13] = Bioavailability in wild-type FVB/N mouse at 10 mg/kg, ip by LC-MS/MS analysis; type: ADME, organism-based; details: in vivo
[14] = system: Mus musculus; assay: Dose normalized AUC (0 to infinity) in wild-type FVB/N mouse at 10 mg/kg, iv by LC-MS/MS analysis; type: ADME, organism-based; set-up: dose 10 mg/kg, route intravenous; details: in vivo
[15] = Volume of distribution at steady state in wild-type FVB/N mouse at 2 mg/kg, iv by LC-MS/MS analysis; type: ADME, organism-based; set-up: dose 2 mg/kg, route intravenous; details: in vivo, read-out: Vdss; summary of the method: as §1
[16] = Cmax in wild-type FVB/N mouse at 10 mg/kg, ip by LC-MS/MS analysis; type: ADME, organism-based; set-up: dose 10 mg/kg, route intraperitoneal; details: in vivo
[17] = system: Mus musculus; assay: Dose normalized AUC (0 to infinity) in wild-type FVB/N mouse at 2 mg/kg, iv by LC-MS/MS analysis; type: ADME, organism-based; set-up: dose 2 mg/kg, route intravenous; details: in vivo
[18] = system: Mus musculus; assay: Dose normalized AUC (0 to infinity) in wild-type FVB/N mouse at 2 mg/kg, ip by LC-MS/MS analysis; type: ADME, organism-based; set-up: dose 2 mg/kg, route intraperitoneal; details: in vivo
[19] = Half life in wild-type FVB/N mouse at 20 mg/kg, iv by LC-MS/MS analysis; type: ADME, organism-based; set-up: dose 20 mg/kg, route intravenous; details: in vivo; summary of the method: as §1
[20] = Ratio of drug level in brain to serum in wild-type FVB/N mouse at 10 mg/kg, ip by LC-MS/MS analysis; type: ADME, organism-based; set-up: dose 10 mg/kg, route intraperitoneal; summary of the method: as §2
[21] = Bioavailability in CYP2D6-humanized transgenic FVB/N mouse at 10 mg/kg, ip by LC-MS/MS analysis; type: ADME, organism-based; details: in vivo
[22] = system: Mus musculus; assay: AUC (0 to infinity) in wild-type FVB/N mouse at 10 mg/kg, ip by LC-MS/MS analysis; type: ADME, organism-based, Plasma; set-up: time infinity, dose 10 mg/kg, route intraperitoneal; details: in vivo
[23] = Cmax in wild-type FVB/N mouse at 20 mg/kg, ip by LC-MS/MS analysis; type: ADME, organism-based; set-up: dose 20 mg/kg, route intraperitoneal; details: in vivo
[24] = Bioavailability in CYP2D6-humanized transgenic FVB/N mouse at 2 mg/kg, ip by LC-MS/MS analysis; type: ADME, organism-based; details: in vivo
[25] = system: Mus musculus; assay: AUC (0 to infinity) in wild-type FVB/N mouse at 2 mg/kg, ip by LC-MS/MS analysis; type: ADME, organism-based, Plasma; set-up: time infinity, dose 2 mg/kg, route intraperitoneal; details: in vivo
[26] = system: Mus musculus; assay: Dose normalized AUC (0 to infinity) in wild-type FVB/N mouse at 10 mg/kg, ip by LC-MS/MS analysis; type: ADME, organism-based; set-up: dose 10 mg/kg, route intraperitoneal; details: in vivo
[27] = system: Mus musculus; assay: AUC (0 to infinity) in wild-type FVB/N mouse at 10 mg/kg, iv by LC-MS/MS analysis; type: ADME, organism-based, Plasma; set-up: dose 10 mg/kg, route intravenous, time infinity; details: in vivo
[28] = system: Mus musculus; assay: AUC (0 to infinity) in CYP2D6-humanized transgenic FVB/N mouse at 2 mg/kg, ip by LC-MS/MS analysis; type: ADME, organism-based, Plasma; set-up: time infinity, dose 2 mg/kg, route intraperitoneal; details: in vivo
[29] = Cmax in CYP2D6-humanized transgenic FVB/N mouse at 10 mg/kg, ip by LC-MS/MS analysis; type: ADME, organism-based; set-up: dose 10 mg/kg, route intraperitoneal; details: in vivo
[30] = system: Mus musculus; assay: AUC (0 to infinity) in CYP2D6-humanized transgenic FVB/N mouse at 20 mg/kg, ip by LC-MS/MS analysis; type: ADME, organism-based, Plasma; set-up: time infinity, dose 20 mg/kg, route intraperitoneal; details: in vivo
[31] = Toxicity in mouse; type: organism-based; details: in vivo
[32] = Clearance in wild-type FVB/N mouse at 2 mg/kg, iv by LC-MS/MS analysis; type: ADME, organism-based; set-up: dose 2 mg/kg, route intravenous; details: in vivo
[33] = system: Mus musculus; assay: Dose normalized AUC (0 to infinity) in CYP2D6-humanized transgenic FVB/N mouse at 10 mg/kg, ip by LC-MS/MS analysis; type: ADME, organism-based; set-up: dose 10 mg/kg, route intraperitoneal; details: in vivo
[34] = system: Mus musculus; assay: Dose normalized AUC (0 to infinity) in wild-type FVB/N mouse at 20 mg/kg, iv by LC-MS/MS analysis; type: ADME, organism-based; set-up: dose 20 mg/kg, route intravenous; details: in vivo
[35] = Cmax in CYP2D6-humanized transgenic FVB/N mouse at 20 mg/kg, ip by LC-MS/MS analysis; type: ADME, organism-based; set-up: dose 20 mg/kg, route intraperitoneal; details: in vivo

With COc1ccc2[nH]cc(CCN(C)C)c2c1.O=C(O)C(=O)O the bioavailability [1] was 52.2%, the AUC [2] was 49.1 µmol·min/L and the clearance [3] was 110 mL/min/kg. For the same molecule, the AUC [4] was 654 µmol·min/L, the Tmax [5] was 5 min and the Vd [6] was 2.18 L/kg. The AUC [7] was 920 µmol·min/L, the Kp [8] was 2.7 and the Vd [9] was 2.55 L/kg. For the same molecule, the clearance [10] was 120 mL/min/kg, the AUC/dose [11] was 8.1 kg·min/L and the Vd [12] was 1.84 L/kg. It also gave a bioavailability [13] of 47.3%, an AUC/dose [14] of 10.6 kg·min/L and a Vd [15] of 2.27 L/kg. For the same molecule, the Cmax [16] was 7 µM, the AUC/dose [17] was 5.19 kg·min/L and the AUC/dose [18] was 2.71 kg·min/L. It also gave a half-life [19] of 15 min, a Kp [20] of 1.8 and a bioavailability [21] of 61%. The AUC [22] was 231 µmol·min/L, the Cmax [23] was 15.8 µM and the bioavailability [24] was 42.5%. For the same molecule, the AUC [25] was 24.9 µmol·min/L, the AUC/dose [26] was 5.03 kg·min/L and the AUC [27] was 487 µmol·min/L. It also gave an AUC [28] of 20.9 µmol·min/L, a Cmax [29] of 8.93 µM and an AUC [30] of 569 µmol·min/L. It also gave an LD50 [31] of 48 mg/kg, a clearance [32] of 190 mL/min/kg and an AUC/dose [33] of 4.92 kg·min/L. For the same molecule, the AUC/dose [34] was 10 kg·min/L and the Cmax [35] was 18.3 µM.
